Measurements: ChEMBL document CHEMBL1142364, “Investigation of the alkenyldiarylmethane non-nucleoside reverse transcriptase inhibitors as potential cAMP phosphodiesterase-4B2 inhibitors” (Bioorg Med Chem Lett, 2008)
Activity calls are given as the source filed them. The calls are words filed in the database; no cut-off is given here.

Columns and labels:
[1] = Cytotoxicity against human MT4 cells; type: cell-based
How it was run: (§1)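 Mock-infected CEM-SS or MT-4 cells run alongside the antiviral cultures; CC50 is the concentration causing death of 50% of the cells.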

[2] = tested on: Human immunodeficiency virus 1; assay: Antiviral activity against HIV1 3B in MT4 cells assessed as inhibition of virus-induced cytopathic effect by MTT assay; type: functional, organism-based; conditions: Human immunodeficiency virus 1, 3B
How it was run: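 Cytoprotection in MT-4 cells infected with HIV-1 IIIB, read by MTT assay; EC50 taken as the concentration giving 50% inhibition of viral cytopathic effect.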

[3] = target: Human immunodeficiency virus type 1 reverse transcriptase (Human immunodeficiency virus 1, UniProt Q72547); assay: Inhibition of HIV1 reverse transcriptase
How it was run: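 Recombinant HIV-1 RT, p66/51 heterodimer; polymerase activity measured with poly(rC).oligo(dG) as template primer.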

[4] = tested on: Human immunodeficiency virus 2; assay: Antiviral activity against HIV2 ROD in MT4 cells assessed as inhibition of virus-induced cytopathic effect by MTT assay; type: functional, organism-based
How it was run: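 MT-4 cells infected with HIV-2 ROD; protection from cytopathic effect read by MTT assay; EC50 is the concentration blocking 50% of virus-induced cell killing.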

[5] = tested on: Human immunodeficiency virus 1; assay: Antiviral activity against HIV1 RF in CEM-SS cells assessed as inhibition of virus-induced cytopathic effect by XTT assay; type: functional, organism-based; conditions: Human immunodeficiency virus 1, RF
How it was run: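 CEM-SS cells infected with HIV-1 RF; XTT cytoprotection read-out; EC50 is the concentration that inhibits 50% of viral cytopathic effect.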

[6] = target: 3',5'-cyclic-AMP phosphodiesterase 4B (Homo sapiens) (UniProt Q07343); assay: Inhibition of PDE4B2 expressed in COS7 cells assessed as cAMP hydrolysis at 100 uM; type: cell-based; conditions: COS-7
Chain of 3',5'-cyclic-AMP phosphodiesterase 4B (Homo sapiens) (Q07343 whole entry): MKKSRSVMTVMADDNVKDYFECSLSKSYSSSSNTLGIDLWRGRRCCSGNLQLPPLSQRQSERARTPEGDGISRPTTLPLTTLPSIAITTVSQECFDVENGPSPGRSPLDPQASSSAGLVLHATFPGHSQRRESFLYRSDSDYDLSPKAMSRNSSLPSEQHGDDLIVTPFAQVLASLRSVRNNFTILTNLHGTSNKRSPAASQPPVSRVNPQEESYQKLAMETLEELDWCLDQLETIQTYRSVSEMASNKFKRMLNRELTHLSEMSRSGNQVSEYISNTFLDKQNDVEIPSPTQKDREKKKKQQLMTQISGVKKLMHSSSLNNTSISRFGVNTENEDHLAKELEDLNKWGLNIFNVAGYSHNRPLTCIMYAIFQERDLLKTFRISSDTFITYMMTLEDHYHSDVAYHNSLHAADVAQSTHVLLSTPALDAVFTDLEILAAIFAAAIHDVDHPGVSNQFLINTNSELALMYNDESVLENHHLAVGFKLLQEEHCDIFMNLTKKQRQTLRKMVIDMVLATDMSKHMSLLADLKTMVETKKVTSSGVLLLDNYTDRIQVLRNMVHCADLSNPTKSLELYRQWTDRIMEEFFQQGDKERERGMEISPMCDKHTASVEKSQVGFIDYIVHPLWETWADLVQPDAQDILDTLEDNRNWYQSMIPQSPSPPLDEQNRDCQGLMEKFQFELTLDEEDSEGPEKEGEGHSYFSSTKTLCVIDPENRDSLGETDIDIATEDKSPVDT

[7] = Cytotoxicity against human CEM-SS cells; type: cell-based; how it was run: as §1

Row | SMILES | CC50 [1] [µM] | EC50 [2] [µM] | IC50 [3] [µM] | Activity [4] | EC50 [5] [µM] | inhibition [6] [%] | CC50 [7] [µM] | EC50 ([4]; Human immunodeficiency virus 2, ROD) [µM] | Activity [6]
1 | COC(=O)CCCC=C(c1cc(C)c2oc(=O)n(C)c2c1)c1cc(C)c2oc(=O)n(C)c2c1 | 33 | 0.22 | 0.5 | inactive | 0.62 | 71 | 31 |  | 
2 | COC(=O)c1cc(C(=CCCCc2ccccc2)c2cc(Br)c(OC)c(C(=O)OC)c2)cc(Br)c1OC | > 198 |  | > 100 |  |  |  | > 200 | 21 | inactive
3 | COC(=O)c1cc(C(=CCCCSC)c2cc(Cl)c(OC)c(C(=O)OC)c2)cc(Cl)c1OC |  |  | > 100 |  | 5.3 | 20 | > 20 |  | 
4 | CCCCCC=C(c1cc(Cl)c(OC)c(C(=O)OC)c1)c1cc(Cl)c(OC)c(C(=O)OC)c1 |  |  |  |  | 16 |  | > 29 |  | inactive
5 | COC(=O)CCCC=C(c1cc(Br)c(OC)c(C(=O)OC)c1)c1cc(Br)c(OC)c(C(=O)OC)c1 |  |  |  | inactive | 0.001 | 40 |  |  | 
6 | COC(=O)CCC/C=C(\c1cc(C)c(OC)c(C(=O)OC)c1)c1cc(C)c2oc(=O)n(C)c2c1 |  | 0.09 |  | inactive | 0.03 | 72 |  |  | 
7 | Cc1ccnc2c1NC(=O)c1cccnc1N2C1CC1 |  |  |  | inactive |  |  |  |  | 
8 | COc1ccc(C2CNC(=O)C2)cc1OC1CCCC1 (stereo not drawn) |  |  |  |  |  | 100 |  |  | 
